ChEMBL document CHEMBL1121731, “Synthesis and neuroleptic activity of benzamides. Cis-N-(1-benzyl-2-methylpyrrolidin-3-yl)-5-chloro-2-methoxy-4-(methylamino)benzamide and related compounds” (1981)

Columns and labels:
Format in all cases: functional
[1] = test system: Rattus norvegicus; test: Subcutaneous dose to inhibit apomorphine-induced stereotyped behavior in 50% of rats
In short: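 Test drugs given subcutaneously to rats; 30 min later apomorphine 1.25 mg/kg i.v. Inhibition scored positive unless both gnawing and licking were seen during 20 min after apomorphine. ED50 estimated by Litchfield–Wilcoxon or graphical method, 6–12 rats per dose.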

[2] = species: Rattus norvegicus; test: Effective dose to induce catalepsy in 50% of the rats (95% confidence limits included in parentheses)
[3] = species: Rattus norvegicus; test: The inhibitory effect on the continuous avoidance was expressed as the dose to increase the number of electroshocks by 60% of the rats
In short: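 Modified Sidman continuous avoidance schedule in rats; shock-shock interval 5 s, response-shock interval 25 s; only rats receiving fewer than 19 shocks/h used. Drugs given subcutaneously; effect expressed as dose raising electroshocks by 60 (1 shock/min) between 1 and 2 h post-dose.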

[4] = species: Rattus norvegicus; test: Effective dose to induce catalepsy in 50% of the rats
[5] = Ratio of ED50 for inhibition of catalepsy induction to stereotypy induction
[6] = Rattus norvegicus, sc, read-out: ED50

SMILES | ED50 [1, 6] [mg/kg] | other results
COc1cc(N)c(Cl)cc1C(=O)NCCN(C)CC1CCCCC1 | 3 | 
CCN(CCNC(=O)c1cc(Cl)c(N)cc1OC)Cc1ccccc1 | 0.31 | 
COc1cc(N2CCCC2)c(Cl)cc1C(=O)NC1CCN(Cc2ccccc2)C1 (configuration not stated) | 0.6 | 
CCN(CCNC(=O)c1cc(Cl)c(N)cc1OC)Cc1ccc(OC)cc1 | 0.2 | 
COc1ccc(S(N)(=O)=O)cc1C(=O)NCCN(C)Cc1ccccc1 | > 30 | 
CCN(CCNC(=O)c1cc(Cl)c(N)cc1OC)Cc1ccccc1OC | 10 | 
CNc1cc(OC)c(C(=O)NC2CCN(Cc3ccccc3)C2C)cc1Cl (cis isomer) [NEMONAPRIDE] |  | ED50 [1]: 0.0076 mg/kg; ED50 [2]: 0.5 mg/kg; ED50 [3]: 0.0034 mg/kg
COc1cc(N)c(Cl)cc1C(=O)NCCN(Cc1ccc(Cl)cc1)C(C)C | 3 | 
CNc1cc(OC)c(C(=O)NC2CCN(Cc3ccccc3)C2C)cc1Cl (trans isomer) [NEMONAPRIDE] |  | ED50 [1]: 0.057 mg/kg
CCC1c2ccccc2CN1CNC(=O)c1cc(Cl)c(N)cc1OC (configuration not stated) | 1 | 
CCNc1cc(OC)c(C(=O)NC2CCN(Cc3ccccc3)C2)cc1Cl (configuration not stated) | 0.1 | 
CNc1cc(OC)c(C(=O)NCCN(C)Cc2ccccc2)cc1Cl.Cl | 0.21 | ED50 [4]: 16.5 mg/kg; ED50 [3]: 0.041 mg/kg; Ratio [5]: 79
COc1cc(N(C)C(C)=O)c(Cl)cc1C(=O)NC1CCN(Cc2ccccc2)C1 (configuration not stated) | > 30 | 
CCN(CCNC(=O)c1cc(Cl)c(N)cc1OC)Cc1cccc(Cl)c1 | 0.58 | 
COc1cc(N)c(Cl)cc1C(=O)NCCN(C)Cc1ccccc1 | 0.38 | 
COc1cc(N)c(Cl)cc1C(=O)NCCN(C)C(C)c1ccccc1 (configuration not stated) | 1 | 
COc1cc(NC=O)c(Cl)cc1C(=O)NC1CCN(Cc2ccccc2)C1 (configuration not stated) | 0.6 | 
CCCN(CCNC(=O)c1cc(Cl)c(N)cc1OC)Cc1ccc(Cl)cc1 | 3 | 
COc1ccc(S(C)(=O)=O)cc1C(=O)NCCN(C)Cc1ccccc1 | 3 | 
CCN(CCNC(=O)c1cc(Cl)c(N)cc1OC)Cc1ccc(Cl)cc1 | 0.24 | 

SMILES | ED50 [1, 6] [mg/kg] | other results
COc1cc(N(C)C)c(Cl)cc1C(=O)NCC1CCCN1C1CCCCC1.O=C(O)C(=O)O (configuration not stated) | > 30 | 
COc1cc(N)c(Cl)cc1C(=O)NCCN(C)Cc1ccccc1C | 2 | 
CCN(CCNC(=O)c1cc(Cl)c(N)cc1OC)Cc1ccc(F)cc1 | 0.2 | 
CNc1cc(OC)c(C(=O)NC2CCN(Cc3ccccc3)C2C)cc1Cl (cis isomer) |  | Ratio [5]: 66
COc1cc(N)c(Cl)cc1C(=O)NCC1CCCN1Cc1ccccc1 (configuration not stated) | 1.1 | 
COc1cc(N(C)C(=O)C(F)(F)F)c(Cl)cc1C(=O)NC1CCN(Cc2ccccc2)C1 (configuration not stated) | 0.3 | 
COc1cc(N)c(Cl)cc1C(=O)NC1CCN(C2CCCCC2)C1 (configuration not stated) | 1.8 | 
CCN1CCCC1CNC(=O)c1cc(Cl)c(N)cc1OC (configuration not stated) | > 30 | 
CCN(CCNC(=O)c1cc(Cl)c(N)cc1OC)Cc1ccccc1Cl | 10 | 
COc1ccc(OC)c(C(=O)NCCN(C)Cc2ccccc2)c1.Cl | 3 | 
CCNS(=O)(=O)c1ccc(OC)c(C(=O)NCCN(C)Cc2ccccc2)c1 | > 30 | 
CCN1CCCC1CNC(=O)c1cc(S(=O)(=O)CC)ccc1OC (configuration not stated) [SULTOPRIDE] | 18 | 
COc1cc(NCc2ccccc2)c(Cl)cc1C(=O)NC1CCN(Cc2ccccc2)C1 (configuration not stated) | > 30 | 
COc1cc(NC(C)=O)c(Cl)cc1C(=O)NC1CCN(Cc2ccccc2)C1 (configuration not stated) | 1.8 | 
COc1ccc(Cl)cc1C(=O)NCCN(C)Cc1ccccc1.Cl | 3 | 
COc1cc(N)c(Cl)cc1C(=O)NCCN(Cc1ccccc1)Cc1ccccc1 | > 30 | 
CCCNc1cc(OC)c(C(=O)NC2CCN(Cc3ccccc3)C2)cc1Cl (configuration not stated) | 17 | 
COc1cc(N(C)C)c(Cl)cc1C(=O)NCCN(C)Cc1ccccc1 | 0.54 | 
CCN(CCNC(=O)c1cc(Cl)c(N)cc1OC)Cc1ccccn1 | 30 | 
COc1cc(N(C)C)c(Cl)cc1C(=O)NC1CCN(Cc2ccccc2)C1 (configuration not stated) | 0.12 | 

SMILES | ED50 [1, 6] [mg/kg] | other results
CN(CCNC(=O)c1ccc(F)cc1)Cc1ccccc1.Cl | > 30 | 
COc1cc(N)c(Cl)cc1C(=O)NCCN(C)Cc1ccccc1C(F)(F)F | 30 | 
COc1cc(N)c(Cl)cc1C(=O)NC1CCN(Cc2ccccc2)C1 (configuration not stated) | 0.17 | 
CNc1cc(OC)c(C(=O)NCC2CCC(C)N2Cc2ccccc2)cc1Cl.Cl (configuration not stated) | 0.35 | ED50 [4]: 13.5 mg/kg; ED50 [3]: 0.11 mg/kg; Ratio [5]: 39
CCN(CC)CCNC(=O)c1cc(Cl)c(N)cc1OC [METOCLOPRAMIDE] | 3.1 | ED50 [4]: 26 mg/kg; ED50 [3]: 2.6 mg/kg; Ratio [5]: 8.4
CCNCCNC(=O)c1cc(Cl)c(N)cc1OC [MONODEETHYLATED-MCP] | > 30 | 
CCN(CCNC(=O)c1cc(Cl)c(N)cc1OC)Cc1ccc(Cl)cc1Cl | 10 | 
CCN(CCNC(=O)c1cc(Cl)c(N)cc1OC)Cc1ccco1 | 3 | 
CCN(CCNC(=O)c1cc(Cl)c(N)cc1OC)Cc1cccc(OC)c1 | 1 | 
O=C(CCCN1CCC(O)(c2ccc(Cl)cc2)CC1)c1ccc(F)cc1 [HALOPERIDOL] | 0.095 | ED50 [4]: 1 mg/kg; ED50 [3]: 0.021 mg/kg; Ratio [5]: 11
COc1cc(N(C)C)c(Cl)cc1C(=O)NC1CCN(C2CCCCC2)C1 (configuration not stated) | 1 | 
COc1cc(N)c(Cl)cc1C(=O)NCC1CCC(C)N1Cc1ccccc1 (configuration not stated) | 0.67 | 
CCN1CCC(NC(=O)c2cc(Cl)c(NC)cc2OC)C1 (configuration not stated) | 10 | 
CNc1cc(OC)c(C(=O)NCC2CCCN2Cc2ccccc2)cc1Cl.Cl (configuration not stated) | 0.94 | 
CCCCN(CCNC(=O)c1cc(Cl)c(N)cc1OC)Cc1ccc(Cl)cc1 | 20 | 
COc1cc(C(=O)NCCN(C)Cc2ccccc2)cc(OC)c1OC | > 30 | 
CNc1cc(OC)c(C(=O)NC2CCN(Cc3ccccc3)C2)cc1Cl (configuration not stated) | 0.016 | ED50 [4]: 1.6 mg/kg; ED50 [3]: 0.008 mg/kg; Ratio [5]: 100
CCN1CCCC1CNC(=O)c1cc(S(N)(=O)=O)ccc1OC (configuration not stated) [SULPIRIDE] | > 100 | 
CCN1C(CNC(=O)c2cc(Cl)c(NC)cc2OC)CCC1c1ccccc1 (configuration not stated) | > 30 | 
COc1cc(N)c(Cl)cc1C(=O)NCCN(Cc1ccccc1)C(C)(C)C | > 30 | 
